Experimental data reported in ChEMBL document CHEMBL2417509, “Synthesis and biological evaluation of prodigiosene conjugates of porphyrin, estrone and 4-hydroxytamoxifen” (2013).
The source made the active and inactive calls. No cut-off for these calls is given here.

Key:
MDA-MB-468 = experiment: Cytotoxicity against human MDA-MB-468 cells after 2 days by sulforhodamine B assay; format: functional; details: MDA-MB-468, 48 h
How it was run: (§1)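 NCI60 multi-dose screen, 59 human tumour lines available. Cells exposed to compound across a 5-log mol/L concentration range for 2 days, then fixed and stained with sulphorhodamine B, optical density read. Growth inhibition calculated against time-zero control and untreated cells. GI50 derived from the dose series, average of two replicates.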

MCF7 = experiment: Cytotoxicity against human ER positive MCF7 cells assessed as cell viability at 1 uM after 72 hrs by MTT assay; format: functional, cell-based
How it was run: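 Lines kept in DMEM with 10% fetal bovine serum and 1% penicillin/streptomycin at 37 °C, 5% CO2. Compound applied at 1 µM for 72 h, then standard MTT reduction read-out. Viability given as mean percentage of formazan formed by treated cells relative to mock-treated cells (0.1% DMSO). Run in quadruplicate, standard error, Student's t-test.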

SF-539 = experiment: Cytotoxicity against human SF539 cells after 2 days by sulforhodamine B assay; format: functional; details: SF-539, 48 h; how it was run: as §1
SW-620 = experiment: Cytotoxicity against human SW620 cells after 2 days by sulforhodamine B assay; format: functional; details: SW-620, 48 h
How it was run: (§2)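 NCI DTP NCI60 multi-dose screen (59 human tumour lines available). Cells exposed to compound over a 5-log mol/L concentration range for 2 days, then fixed and stained with sulphorhodamine B, with optical density read. Growth inhibition calculated relative to time-zero cells and untreated cells, giving GI50 (half-maximal growth inhibition concentration). Average of two replicates.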

HT-29 = experiment: Cytotoxicity against human HT-29 cells after 2 days by sulforhodamine B assay; format: functional; details: HT-29, 48 h; how it was run: as §1
RPMI-8226 = experiment: Cytotoxicity against human RPMI8226 cells after 2 days by sulforhodamine B assay; format: functional; details: RPMI-8226, 48 h; how it was run: as §1
HOP-92 = experiment: Cytotoxicity against human HOP92 cells after 2 days by sulforhodamine B assay; format: functional; details: HOP-92, 48 h; how it was run: as §1
DU-145 = experiment: Cytotoxicity against human DU145 cells after 2 days by sulforhodamine B assay; format: functional; details: DU-145, 48 h; how it was run: as §1
MDA-MB-231 = experiment: Cytotoxicity against human MDA-MB-231 cells after 2 days by sulforhodamine B assay; format: functional; details: MDA-MB-231, 48 h; how it was run: as §1
U-251 = experiment: Cytotoxicity against human U251 cells after 2 days by sulforhodamine B assay; format: functional; details: U-251, 48 h; how it was run: as §2
A549 = experiment: Cytotoxicity against human A549/ATCC cells after 2 days by sulforhodamine B assay; format: functional; details: A549, 48 h; how it was run: as §1
HCC 2998 = experiment: Cytotoxicity against human HCC2998 cells after 2 days by sulforhodamine B assay; format: functional; details: HCC 2998, 48 h; how it was run: as §1
TK-10 = experiment: Cytotoxicity against human TK10 cells after 2 days by sulforhodamine B assay; format: functional; details: TK-10, 48 h; how it was run: as §2
786-0 = experiment: Cytotoxicity against human 786-0 cells after 2 days by sulforhodamine B assay; format: functional; details: 786-0, 48 h; how it was run: as §1
PC-3 = experiment: Cytotoxicity against human PC3 cells after 2 days by sulforhodamine B assay; format: functional; details: PC-3, 48 h; how it was run: as §1
T47D = experiment: Cytotoxicity against human T47D cells after 2 days by sulforhodamine B assay; format: functional; details: 48 h; how it was run: as §2
CAKI-1 = experiment: Cytotoxicity against human CAKI-1 cells after 2 days by sulforhodamine B assay; format: functional; details: CAKI-1, 48 h; how it was run: as §1
ACHN = experiment: Cytotoxicity against human ACHN cells after 2 days by sulforhodamine B assay; format: functional; details: 48 h; how it was run: as §1
SNB-75 = experiment: Cytotoxicity against human SNB75 cells after 2 days by sulforhodamine B assay; format: functional; details: SNB-75, 48 h; how it was run: as §2
NCI-H522 = experiment: Cytotoxicity against human NCI-H522 cells after 2 days by sulforhodamine B assay; format: functional; details: NCI-H522, 48 h; how it was run: as §1
RXF 393 = experiment: Cytotoxicity against human RXF393 cells after 2 days by sulforhodamine B assay; format: functional; details: RXF 393, 48 h; how it was run: as §1
MOLT-4 = experiment: Cytotoxicity against human MOLT4 cells after 2 days by sulforhodamine B assay; format: functional; details: MOLT-4, 48 h; how it was run: as §1
Malme-3M = experiment: Cytotoxicity against human MALME-3M cells after 2 days by sulforhodamine B assay; format: functional; details: 48 h; how it was run: as §1
SNB-19 = experiment: Cytotoxicity against human SNB19 cells after 2 days by sulforhodamine B assay; format: functional; details: SNB-19, 48 h; how it was run: as §2
SF-268 = experiment: Cytotoxicity against human SF268 cells after 2 days by sulforhodamine B assay; format: functional; details: SF-268, 48 h; how it was run: as §1
A498 = experiment: Cytotoxicity against human A498 cells after 2 days by sulforhodamine B assay; format: functional; details: A498, 48 h; how it was run: as §1
[1] = Cytotoxicity against human Hs578T cells after 2 days by sulforhodamine B assay; format: functional; details: Hs-578T, 48 h; how it was run: as §1
IGROV-1 = experiment: Cytotoxicity against human IGROV1 cells after 2 days by sulforhodamine B assay; format: functional; details: IGROV-1, 48 h; how it was run: as §1
COLO 205 = experiment: Cytotoxicity against human COLO205 cells after 2 days by sulforhodamine B assay; format: functional; details: COLO 205, 48 h; how it was run: as §1
[2] = Cytotoxicity against human NCI-ADR-RES cells after 2 days by sulforhodamine B assay; format: functional; details: 48 h; how it was run: as §1
[3] = read-out: LC50 (the source's name)

SMILES: COc1cc(-c2ccc[nH]2)[nH]c1/C=C1\N=C(C)C(C(=O)CCC(=O)Oc2ccc3c(c2)CC[C@@H]2[C@@H]3CC[C@]3(C)C(=O)CC[C@@H]23)=C1C
- GI50 (MDA-MB-468): 17 µM
- LC50 (MDA-MB-468): > 100 µM
- TGI (MDA-MB-468): > 100 µM
- Activity (MCF7): inactive
- GI50 (SF-539): 15.5 µM
- LC50 (SF-539): > 100 µM
- TGI (SF-539): > 100 µM
- GI50 (SW-620): 0.77 µM
- LC50 (concentration killing 50% of cells) (SW-620): > 100 µM
- TGI (SW-620): > 100 µM
- GI50 (HT-29): 0.87 µM
- LC50 (HT-29): > 100 µM
- TGI (HT-29): > 100 µM
- GI50 (RPMI-8226): 6.86 µM
- LC50 (concentration killing 50% of cells present at time zero) (RPMI-8226): > 100 µM
- TGI (RPMI-8226): > 100 µM
- GI50 (HOP-92): 2.23 µM
- TGI (HOP-92): 19.4 µM
- CC50 (HOP-92; [3]): > 100 µM
- GI50 (DU-145): 1.96 µM
- LC50 (concentration killing 50% of starting cells) (DU-145): > 100 µM
- TGI (DU-145): > 100 µM
- GI50 (MDA-MB-231): 0.27 µM
- LC50 (MDA-MB-231): 23 µM
- TGI (MDA-MB-231): 1.21 µM
- GI50 (U-251): 3.41 µM
- LC50 (U-251): > 100 µM
- TGI (U-251): > 100 µM
- GI50 (A549): 2.68 µM
- LC50 (concentration giving 50% net cell kill) (A549): > 100 µM
- TGI (A549): > 100 µM
- GI50 (HCC 2998): 17 µM
- LC50 (50% lethal concentration) (HCC 2998): > 100 µM
- TGI (HCC 2998): > 100 µM
- GI50 (TK-10): 27.8 µM
- LC50 (TK-10): > 100 µM
- TGI (TK-10): > 100 µM
- GI50 (786-0): 5.99 µM
- LC50 (concentration killing 50% of cells) (786-0): > 100 µM
- TGI (786-0): 40 µM
- GI50 (PC-3): 7.45 µM
- LC50 (concentration killing 50% of cells) (PC-3): > 100 µM
- TGI (PC-3): > 100 µM
- GI50 (T47D): 15.4 µM
- LC50 (concentration killing 50% of cells) (T47D): > 100 µM
- TGI (T47D): > 100 µM
- GI50 (CAKI-1): 9.05 µM
- LC50 (concentration killing 50% of the cells present at time zero) (CAKI-1): > 100 µM
- TGI (CAKI-1): > 100 µM
- GI50 (ACHN): 5.83 µM
- LC50 (concentration killing 50% of cells) (ACHN): > 100 µM
- TGI (ACHN): > 100 µM
- GI50 (SNB-75): 59.1 µM
- LC50 (concentration killing 50% of starting cells) (SNB-75): > 100 µM
- TGI (SNB-75): > 100 µM
- GI50 (NCI-H522): 4.68 µM
- LC50 (NCI-H522): > 100 µM
- TGI (NCI-H522): 60.1 µM
- GI50 (RXF 393): 11.7 µM
- LC50 (concentration killing 50% of cells) (RXF 393): > 100 µM
- TGI (RXF 393): > 100 µM
- GI50 (MOLT-4): 2.72 µM
- TGI (MOLT-4): > 100 µM
- CC50 (MOLT-4; [3]): > 100 µM
- GI50 (Malme-3M): 29 µM
- LC50 (Malme-3M): > 100 µM
- TGI (Malme-3M): > 100 µM
- GI50 (SNB-19): 18.4 µM
- TGI (SNB-19): > 100 µM
- CC50 (SNB-19; [3]): > 100 µM
- GI50 (SF-268): 5.62 µM
- LC50 (concentration killing 50% of cells) (SF-268): > 100 µM
- TGI (SF-268): > 100 µM
- GI50 (A498): 8.49 µM
- LC50 (A498): > 100 µM
- TGI (A498): 59.1 µM
- GI50 [1]: 14.2 µM
- TGI [1]: > 100 µM
- CC50 [1, 3]: > 100 µM
- GI50 (IGROV-1): 8.4 µM
- LC50 (IGROV-1): > 100 µM
- TGI (IGROV-1): > 100 µM
- GI50 (COLO 205): 21.6 µM
- LC50 (concentration killing 50% of cells) (COLO 205): > 100 µM
- TGI (COLO 205): > 100 µM
- GI50 [2]: 13.1 µM
- TGI [2]: > 100 µM
- CC50 [2, 3]: > 100 µM
